Source: paper PMC6047365 (Biochemistry and Biophysics Reports, 2018)
Read-outs that look alike come from different tables or passages of the source.

Legend:
JEV RNA replication = assay: JEV replicon Firefly luciferase; assay type: cell-based; conditions: Japanese encephalitis virus, 72 h, read-out: EC50 JEV
How it was run: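 JEV replicon cells (BHKMuarPACLuc rep, maintained with puromycin 10 μg/ml) were seeded at 1×10^5 per well in triplicate. They were treated with several concentrations of test compound for 72 h, then firefly luciferase was measured. Activity was expressed relative to untreated cells (100%), mean±SD of triplicates, and EC50 was derived.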

DENV RNA replication = assay: DENV/Gaussia luciferase; assay type: cell-based; conditions: Dengue virus, BHK-21, 72 h, read-out: EC50 DENV
How it was run: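 BHK-21 cells were seeded at 1×10^4 per well in triplicate and transfected with the DENV replicon plasmid DGL2. At 24 h post-transfection they were treated with several concentrations of test compound for 72 h, then Gaussia luciferase was measured. Signal was expressed relative to untreated cells (100%), mean±SD of triplicates, and EC50 was derived.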

HEV RNA replication = assay: HEV/NanoLuc luciferase; assay type: cell-based; conditions: Hepatitis E virus, PLC-PRF-5, 72 h, read-out: EC50 HEV
How it was run: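 HEV replicon RNA was electroporated into PLC/PRF/5 cells, which were plated at 2.5×10^4 per well in triplicate. Cells were treated with several concentrations of test compound for 72 h, and NanoLuc was read by Nano-Glo. Signal was taken relative to untreated cells (100%), mean±SD of triplicates, and EC50 was derived.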

[1] = CellTiter 96 AQueous one solution cell proliferation assay; assay type: cell-based; conditions: human, PLC/PRF/5 cells
How it was run: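 PLC/PRF/5 cells seeded at 2.5×10^4 per well in triplicate and exposed to several concentrations of test compound for 72 h. Viability was read by the CellTiter 96 AQueous one solution assay. Values were taken relative to untreated cells (100%), given as mean±SD of triplicates, and CC50 was derived from the curves.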

HBV = HBV replication assay; assay type: cell-based; conditions: Hepatitis B virus, HepG2, read-out: EC50 HBV
How it was run: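 Inoculum was HBV from HepG2.2.15 supernatant, given at 1000 genome equivalents/cell in medium with 4% PEG8000 and 2% DMSO for 24 h. Medium was then replaced and cells were cultured 8 days. Cellular DNA was extracted and HBV DNA quantified by real-time qPCR. Results were taken relative to untreated cells (100%), mean±SD of triplicates.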

[2] = Cell count after trypan blue dye treatment; assay type: cell-based; conditions: human, HepG2/NTCP cells
HCV RNA replication [3] = conditions: read-out: EC50 HCV (HuH-7), HuH-7 cell-derived assays, cited from earlier work
HuH-7 = conditions: read-out: CC50 HCV (HuH-7), HuH-7 cell-derived assays, cited from earlier work
HCV RNA replication [4] = conditions: read-out: EC50 HCV (Li23), Li23 cell-derived assays, cited from earlier work
Li23 = conditions: read-out: CC50 HCV (Li23), Li23 cell-derived assays, cited from earlier work
HBV/NL virus entry = assay: HBV/NL reporter assay, entry step; assay type: cell-based, hepatitis B virus; conditions: HBV/NL-infected HepG2/NTCPmyc cells, NL activity
How it was run: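 Reporter HBV/NL virus came from supernatant of HepG2 cells cotransfected with pUC1.2HBV/NL and pUC1.2HBVΔε. HepG2/NTCPmyc cells were infected at 10–100 genome equivalents with 4% PEG8000 and 2% DMSO overnight, with test compound applied per the entry-step schedule. NanoLuc activity was read with Nano-Glo, relative to untreated cells (100%), mean±SD of triplicates. P was computed vs. untreated.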

[5] = system: HBV/NL, covalently closed circular DNA formation to translation of viral mRNAs; assay: HBV/NL reporter assay, after entry to translation steps; assay type: cell-based, hepatitis B virus; conditions: HBV/NL-infected HepG2/NTCPmyc cells, NL activity
[6] = compared with N-89; ref [3]; cited from earlier work

Row | Structure (SMILES) | EC50 (JEV RNA replication) | EC50 (DENV RNA replication) | EC50 (HEV RNA replication) | CC50 at 72 h [1] | EC50 (HBV) | CC50 at 9 days [2] | EC50 (HCV RNA replication [3]; ref Mori et al. [16]) | CC50 (HuH-7; ref Mori et al. [16]) | EC50 (HCV RNA replication [4]; ref Mori et al. [16]) | CC50 (Li23; ref Mori et al. [16]) | Effect on the process of virus entry (HBV/NL virus entry) | Effect on the process of covalently closed circular DNA formation to translation of viral mRNAs [5] | EC50 (HCV RNA replication [3]; ref Ueda et al. [4]) | CC50 (HuH-7; ref Ueda et al. [4]) | EC50 (HCV RNA replication [4]; ref Ueda et al. [4]) | CC50 (Li23; ref Ueda et al. [4]) | Water solubility [6]
1 | NC(=O)c1ncn([C@@H]2O[C@H](CO)[C@@H](O)[C@H]2O)n1 [RBV, Ribavirin, reference compound] | 22 µM | 15 µM | 19 µM | > 100 µM | > 100 µM | > 100 µM | > 100 µM | > 100 µM | 8.7 to 15.9 µM | > 100 µM |  |  |  |  |  |  | 
2 | OCCCCCCC1COOC2(CCCCCCCCCCC2)OOC1 [N-251, 6-(1,2,6,7-tetraoxaspiro[7.11]nonadec-4-yl)hexan-1-ol] | 15 µM | 6.5 µM | 13 µM | 56 µM | 1.9 µM | 16 µM |  |  |  |  | did not prevent the process of virus entry | not inhibited | 0.14 to 0.98 µM | 0.49 to 3.8 µM | 0.059 to 0.29 µM | 1.1 to 2.8 µM | higher water solubility than N-89
